Assay results taken from ChEMBL document CHEMBL1141824, “The antiproliferative effect of acridone alkaloids on several cancer cell lines” (J Nat Prod, 1999).

What was measured:
Assay type in all cases: functional, cell-based
TGBC11TKB = test: Antiproliferative activity against human TGBC11TKB cells after 3 days by alamar blue assay; details: 72 h
Method in brief: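 TGBC11TKB, a lymph-node-metastasized gastric cancer line, was grown in DMEM with 5% FBS. 2×10^3 cells per well were plated, grown 24 h, then given medium with serial dilutions (final DMSO ≤0.4%) for 3 days. alamar Blue was then added for 6 h. Read-out was blank-corrected A570−A595 as % of untreated control, in triplicate.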

CCRF-HSB-2 = test: Antiproliferative activity against human CCRF-HSB-2 cells after 3 days by alamar blue assay; details: CCRF-HSB-2, 72 h
Method in brief: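 Suspension line maintained in RPMI1640 with 10% FBS. 10⁴ cells per well were preincubated 24 h, then mixed with an equal volume of serially diluted samples (DMSO up to 0.4%) and exposed for 3 days. Staining was alamar Blue for 24 h. Growth was expressed as % of untreated control from blank-subtracted A570−A595. Triplicate points.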

A549 = test: Antiproliferative activity against human A549 cells after 3 days by alamar blue assay; details: A549, 72 h
Method in brief: (§1)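 Cells kept in DMEM with 10% heat-inactivated FBS. 2×10^3 cells per well were grown 24 h, then an equal volume of medium with serial sample dilutions was added (DMSO ≤0.4%). After 3 days, alamar Blue was added for 6 h. Proliferation was taken as blank-corrected (A570−A595) as % of untreated growth control. Triplicates.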

B16 = test: Antiproliferative activity against mouse B16 cells after 3 days by alamar blue assay; details: B16, 72 h; method in brief: as §1

IC50 (CCRF-HSB-2) [µM] | IC50 (A549) [µM] | IC50 (B16) [µM] | Structure (SMILES) | IC50 (TGBC11TKB) [µM]
> 40 | > 40 | > 40 | CC(C)=CCc1c2c(c3c(c1O)c(=O)c1ccccc1n3C)C=CC(C)(C)O2 | > 40
3.1 | 6.37 | 5.05 | CC1(C)C=Cc2c(cc(O)c3c(=O)c4ccccc4[nH]c23)O1 | 2.07
> 40 | > 40 | > 40 | COc1cc2c(c3[nH]c4ccccc4c(=O)c13)C=CC(C)(C)O2 | > 40
2.5 | 6.26 | 4.63 | CC(C)=CCc1c2c(c3[nH]c4c(O)cccc4c(=O)c3c1O)C=CC(C)(C)O2 [ATALAPHYLLININE] | 1.43
> 40 | > 40 | > 40 | COc1cc(O)c2c(=O)c3ccc(O)c(OC)c3n(C)c2c1 [CITPRESSINE II] | > 40
> 40 | > 40 | > 40 | COc1ccc2c(=O)c3c(O)cc4c(c3n(C)c2c1OC)C=CC(C)(C)O4 [CITRACRIDONE II] | > 40
> 40 | > 40 | > 40 | COc1c(O)ccc2c(=O)c3c(O)cc4c(c3n(C)c12)C=CC(C)(C)O4 [CITRACRIDONE I] | > 40
> 40 | > 40 | > 40 | COc1cc(O)c2c(=O)c3cccc(O)c3n(C)c2c1CC=C(C)C [GLYCOCITRINE I] | > 40
> 40 | > 40 | > 40 | Cn1c2ccccc2c(=O)c2c(O)cc3c(c21)C=CC(C)(C)O3 [NORACRONYCINE] | > 40

Continued, compound first:

Structure (SMILES) | IC50 (CCRF-HSB-2) [µM] | IC50 (A549) [µM] | IC50 (B16) [µM] | IC50 (TGBC11TKB) [µM]
Cn1c2c(O)cccc2c(=O)c2c(O)cc3c(c21)C=CC(C)(C)O3 | 23.6 | > 40 | > 40 | 16.2
CC(C)=CCc1c2c(c3c(c1O)c(=O)c1cccc(O)c1n3C)C=CC(C)(C)O2 | 5.41 | 9.37 | 8.04 | 2.13
CC1(C)C=Cc2c(cc(O)c3c(=O)c4cccc(O)c4[nH]c23)O1 [ATOLAPHYLLIDINE] | 4.65 | 6.98 | 5.58 | 2.83
COc1cc(O)c2c(=O)c3cccc(O)c3n(C)c2c1OC [CITRUSININE-I] | > 40 | > 40 | > 40 | > 40
CC(C)=CCc1c(O)cc(O)c2c(=O)c3ccccc3n(C)c12 [GLYCOCITRINE II] | > 40 | > 40 | > 40 | > 40
COc1cc(O)c2c(=O)c3ccc(OC)c(O)c3n(C)c2c1 [GRANDISINE I] | 29.2 | 24.4 | > 40 | 19.3
